Reference: ChEMBL document CHEMBL4020824, “Discovery of Potent and Orally Bioavailable Dihydropyrazole GPR40 Agonists” (J Med Chem, 2018)
The source made the active and inactive calls. The rule behind the calls is not given here.

Columns and labels:
[1] = Stability in rat liver microsomes assessed as parent compound remaining at 1 to 3 uM incubated for 20 mins in presence NADPH measured up to 90 mins by LC/MS/MS analysis; format: ADME, microsome; settings: liver microsomes, read-out: Stability
Summary of the method: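 Human or rat liver microsomal incubations. The read-outs were % parent remaining, % D-ring dealkylation metabolites, % GSH adducts, and half-life (min). The metabolites followed were CYP450-mediated oxidative de-alkylation products (phenols) and GSH conjugates.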

[2] = Oral bioavailability in cynomolgus monkey at 1 mg/kg administered via gavage as single dose measured up to 24 hrs post dose by LC-MS/MS analysis; format: ADME, organism-based, Macaca fascicularis; settings: in vivo
Mus musculus [3] = experiment: Toxicity in C57BL/6J mouse assessed as induction of hypoglycemia effect at 1 mg/kg, po administered 1 hr prior to glucose challenge measured after 120 mins by IPGTT; format: organism-based; settings: in vivo, 2 h
[4] = Cmax in C57BL6 mouse at 1 mg/kg, po administered as single dose measured up to 24 hrs post dose by LC-MS/MS analysis; format: ADME, organism-based; design: dose 1 mg/kg, route oral; settings: in vivo
[5] = Clearance in CD1 mouse at 1 mg/kg, iv administered as bolus dose or 1 mg/kg, po administered as single dose measured up to 24 hrs post dose by LC-MS/MS analysis; format: ADME, organism-based; settings: in vivo
Mus musculus [6] = experiment: Antidiabetic activity in C57BL/6J mouse assessed as effect on active GLP-1 levels at 3 mg/kg, po administered 1 hr prior to glucose challenge measured after 120 mins during OGTT assay by ELISA; format: functional, organism-based
[7] = Clearance in cynomolgus monkey at 0.5 mg/kg, iv administered as single dose measured up to 24 hrs post dose by LC-MS/MS analysis; format: ADME, organism-based, Macaca fascicularis; settings: in vivo
[8] = Tmax in C57BL6 mouse at 1 mg/kg, po administered as single dose measured up to 24 hrs post dose by LC-MS/MS analysis; format: ADME, organism-based; settings: in vivo
[9] = Half life in cynomolgus monkey at 0.5 mg/kg, iv administered as single dose measured up to 24 hrs post dose by LC-MS/MS analysis; format: ADME, organism-based, Macaca fascicularis; settings: in vivo
Mus musculus [10] = experiment: Antidiabetic activity in C57BL/6J mouse assessed as increase in active GLP-1 levels at 3 mg/kg, po administered 1 hr prior to glucose challenge measured after 120 mins in presence of DPP4 inhibitor BMS-538305 during OGTT assay by ELISA; format: functional, organism-based
Mus musculus [11] = experiment: Antidiabetic activity in C57BL/6J mouse assessed as reduction in plasma glucose excursion at 3 mg/kg, po administered 1 hr prior to glucose challenge measured after 120 mins in presence of DPP4 inhibitor BMS-538305 by OGTT assay; format: functional, organism-based

remaining at 20 min, up to 3 µM [1]: 75%
bioavailability [2]: 61%
Cmax [4]: 6 µM
clearance [5]: 2 mL/min/kg
clearance [7]: 0.7 mL/min/kg
Tmax [8]: 1 h
half-life [9]: 780 min
Compound: COc1cc(N2CC[C@@H](Oc3ccc(N4N=C(C(F)(F)F)[C@@H](C)[C@@H]4CC(=O)O)cc3)[C@H](C)C2)c(Cl)cn1
Activity (Mus musculus [3]): Non-Toxic
Activity (Mus musculus [6]): inactive
Activity (Mus musculus [10]): Active
Activity (Mus musculus [11]): Active
